Source: ChEMBL document CHEMBL1154366, “1,2-Diamines as inhibitors of co-activator associated arginine methyltransferase 1 (CARM1)” (Bioorg Med Chem Lett, 2009)

What was measured:
[1] = molecular target: T1, Histone-arginine methyltransferase CARM1 (Mus musculus, UniProt Q9WVG6); test: Inhibition of N-terminal His-tagged mouse recombinant CARM1 expressed in Sf9 cells by microbeta counting
T1 sequence (Q9WVG6 whole entry): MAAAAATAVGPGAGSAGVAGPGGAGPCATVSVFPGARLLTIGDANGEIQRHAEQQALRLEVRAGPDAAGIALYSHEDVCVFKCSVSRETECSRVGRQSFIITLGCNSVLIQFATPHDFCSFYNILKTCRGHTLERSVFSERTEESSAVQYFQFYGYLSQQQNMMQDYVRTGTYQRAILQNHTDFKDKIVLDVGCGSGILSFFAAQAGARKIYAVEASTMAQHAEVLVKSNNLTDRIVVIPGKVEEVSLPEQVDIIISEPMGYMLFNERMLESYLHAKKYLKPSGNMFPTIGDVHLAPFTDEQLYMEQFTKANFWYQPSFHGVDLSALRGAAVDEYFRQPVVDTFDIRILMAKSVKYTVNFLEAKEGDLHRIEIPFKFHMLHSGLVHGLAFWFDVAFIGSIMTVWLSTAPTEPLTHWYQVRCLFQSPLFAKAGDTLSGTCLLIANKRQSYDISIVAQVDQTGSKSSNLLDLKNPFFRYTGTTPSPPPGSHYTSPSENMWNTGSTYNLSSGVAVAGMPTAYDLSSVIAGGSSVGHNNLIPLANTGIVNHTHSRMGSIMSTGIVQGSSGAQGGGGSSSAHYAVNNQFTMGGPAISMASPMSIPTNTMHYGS
Procedure, shortened: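 Recombinant CARM1 with histone H3 substrate, in Tris-HCl pH 9. Enzyme pre-incubated with compound for 10 min at RT. [3H]SAM (20% labelled, 0.033 mCi/ml) and H3 were added, then 15 min at 30 °C. Quenched with SAH and spotted on P30 filtermat. Washed twice with 10% TCA and once with 95% ethanol, then wax scintillant counting. Values are means of at least two experiments.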

[2] = (§1) Clearance in iv dosed rat; type: ADME, organism-based; conditions: in vivo
[3] = (§2) Volume of distribution at steady state in iv dosed rat; type: ADME, organism-based; conditions: in vivo, read-out: Vdss
[4] = (§3) Half life in iv dosed rat; type: ADME, organism-based; conditions: in vivo
[5] = Bioavailability in rat; type: ADME, organism-based; conditions: in vivo
[6] = molecular target: Protein arginine N-methyltransferase 1 (Homo sapiens, UniProt Q99873); test: Inhibition of N-terminal GST-tagged human recombinant PRMT1 expressed in Escherichia coli by microbeta counting
Chain of Protein arginine N-methyltransferase 1 (Q99873 whole entry): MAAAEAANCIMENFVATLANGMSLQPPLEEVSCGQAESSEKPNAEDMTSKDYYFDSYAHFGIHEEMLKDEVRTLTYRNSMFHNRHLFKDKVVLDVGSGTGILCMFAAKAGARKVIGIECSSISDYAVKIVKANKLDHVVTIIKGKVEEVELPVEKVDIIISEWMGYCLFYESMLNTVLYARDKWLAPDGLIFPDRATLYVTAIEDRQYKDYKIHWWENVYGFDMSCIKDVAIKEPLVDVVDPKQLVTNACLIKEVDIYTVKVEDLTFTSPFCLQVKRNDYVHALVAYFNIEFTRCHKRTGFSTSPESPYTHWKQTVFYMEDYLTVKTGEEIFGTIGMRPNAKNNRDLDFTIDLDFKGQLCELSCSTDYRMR
Procedure, shortened: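 GST-tagged human PRMT1 made in E. coli, with recombinant histone H4 as substrate, in Tris-HCl pH 9. Enzyme pre-incubated with compound for 10 min at RT. [3H]SAM (20% labelled, 0.033 mCi/ml) and H4 were added, then 15 min at 30 °C. Stopped with SAH and spotted onto P30 filtermat. Washed with 10% TCA and 95% ethanol, then scintillation-counted.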

[7] = molecular target: T2, Histone-lysine N-methyltransferase SETD7 (Homo sapiens, UniProt Q8WTS6); test: Inhibition of N-terminal His-tagged human recombinant SET7/9 expressed in Escherichia coli by microbeta counting
T2 sequence (Q8WTS6 whole entry): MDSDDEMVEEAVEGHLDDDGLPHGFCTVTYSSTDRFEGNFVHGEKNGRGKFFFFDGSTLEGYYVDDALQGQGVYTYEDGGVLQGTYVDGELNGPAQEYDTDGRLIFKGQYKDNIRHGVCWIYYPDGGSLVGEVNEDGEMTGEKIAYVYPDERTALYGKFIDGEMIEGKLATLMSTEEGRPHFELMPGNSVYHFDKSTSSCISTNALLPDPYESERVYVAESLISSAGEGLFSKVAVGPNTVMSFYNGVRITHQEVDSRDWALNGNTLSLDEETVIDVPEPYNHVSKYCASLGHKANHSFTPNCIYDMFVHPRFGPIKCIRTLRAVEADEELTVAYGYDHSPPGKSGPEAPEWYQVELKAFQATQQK
Procedure, shortened: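 His-tagged human SET9 made in E. coli, with histone H3 substrate, in Tris-HCl pH 9. Compound and enzyme pre-incubated for 10 min at RT. [3H]SAM (20% labelled, 0.011 mCi/ml) and H3 were added, then 45 min at 37 °C. Reaction stopped and transferred to a flashplate. Washed twice with 10% TCA, dried and counted.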

Rattus norvegicus [8] = test: as §1; type: ADME, organism-based; conditions: in vivo
Rattus norvegicus [9] = test: as §2; type: ADME, organism-based; conditions: in vivo
Rattus norvegicus [10] = test: as §3; type: ADME, organism-based; conditions: in vivo

Structure (SMILES) | IC50 [1] [µM] | other results
COc1ccccc1CNC(=O)c1cc(C(F)(F)F)nn1-c1cccc(-c2noc([C@H](C)N)n2)c1 | > 20 | 
CNCCNC(C)c1cccc(-n2nc(C(F)(F)F)cc2C(=O)NCc2ccccc2OC)c1 (stereo unspecified) | 21 | 
COc1ccccc1CNC(=O)c1cc(C(F)(F)F)nn1-c1cccc(CNCCN(C)C)c1 | 7.9 | 
CNCCNCc1cc(-n2nc(C(F)(F)F)cc2C(=O)NCc2ccccc2OC)cc(C(F)(F)F)c1 | > 20 | 
CNCCNCc1ccc2c(c1)n1nc(C(F)(F)F)cc1c(=O)n2Cc1ccccc1OC | > 10 | 
CNCCNCc1cccc(-n2nc(C(F)(F)F)cc2-c2nnc(-c3ccccc3OC)o2)c1 |  | clearance [2]: 36.7 mL/min/kg; Vd [3]: 0.6 L/kg; half-life [4]: 1.8 h; bioavailability [5]: 3%
CCNCCNCc1cccc(-n2nc(C(F)(F)F)cc2C(=O)NCc2ccccc2OC)c1 | 7.7 | 
COc1ccccc1CNC(=O)c1cc(C(F)(F)F)nn1-c1cccc(CNC2CCNC2)c1 (stereo unspecified) | > 20 | 
CNCCNC(=O)c1cccc(-n2nc(C(F)(F)F)cc2C(=O)NCc2ccccc2OC)c1 | > 20 | 
CNCCNCc1cc(-n2nc(C(F)(F)F)cc2C(=O)NCc2ccccc2OC)ccc1C | 7.94 | 
COc1ccccc1CNC(=O)c1cc(C(F)(F)F)nn1-c1cccc(CNC(=O)[C@H](C)O)c1 | > 20 | 
COc1ccccc1CNC(=O)c1cc(C(F)(F)F)nn1-c1cccc(-c2n[nH]c([C@H](C)N)n2)c1 | > 20 | 
COc1ccccc1CNC(=O)c1cc(C(F)(F)F)nn1-c1cccc(CCNC(=O)[C@H](C)N)c1 | > 20 | 
CNCCNCc1cc(-n2nc(C(F)(F)F)cc2C(=O)NCc2ccccc2OC)ccc1F | 5.6 | 
CNCCNCc1cccc(-n2nc(C(F)(F)F)cc2C(=O)NCc2ccccc2)c1 | > 10 | 
CNCCNCc1cccc(-n2nc(C(F)(F)F)cc2C(=O)NCc2ccccc2OC(F)(F)F)c1 | 6.5 | 
CNCCNCc1cccc(-n2nc(C(F)(F)F)cc2C(=O)NCc2ccccc2N)c1 | > 10 | 
CNCCNCc1cccc(-n2nc(C(F)(F)F)cc2C(=O)NCc2ccccc2C)c1 | 13.1 | 
COc1ccccc1CNC(=O)c1cc(C(F)(F)F)nn1-c1cccc(CNC(=O)[C@H](C)N)c1 |  | CL (Rattus norvegicus [8]): 1430 mL/min/kg; Vdss (Rattus norvegicus [9]): 33.6 L/kg; t1/2 (Rattus norvegicus [10]): 4.2 min

Second part, led by results:

IC50 [1] [µM] | Structure (SMILES) | other results
1 | COc1ccccc1CNC(=O)c1cc(C(F)(F)F)nn1-c1cccc(CNCCN)c1 | 
0.32 | CNCCNCc1cccc(-n2nc(C(F)(F)F)cc2C(=O)NCc2cccc3ccccc23)c1 | clearance [2]: 38.3 mL/min/kg; Vd [3]: 0.2 L/kg; half-life [4]: 1.4 h; bioavailability [5]: 3%
3.35 | CNCCNCc1cccc(-n2nc(C(F)(F)F)cc2C(=O)NCc2c(OC)ccc3ccccc23)c1 | 
0.2 | CNCCNCc1cccc(-n2nc(C(F)(F)F)cc2C(=O)NCc2ccccc2OC)c1 | clearance [2]: 20 mL/min/kg; Vd [3]: 1.4 L/kg; half-life [4]: 2.1 h; bioavailability [5]: 4%; IC50 [6]: > 100 µM; IC50 [7]: > 100 µM
4.5 | COc1ccccc1CNC(=O)c1cc(C(F)(F)F)nn1-c1cccc(CNC(=S)[C@H](C)N)c1 | 
0.71 | CNCCNCc1cccc(-n2nc(C(F)(F)F)cc2C(=O)NCc2cc(F)ccc2OC)c1 | 
0.71 | CNCCNCc1cccc(-n2nc(C(F)(F)F)cc2C(=O)NCc2cccc3c2OCCO3)c1 | 
4.3 | CNCCNCc1cccc(-n2nc(C(F)(F)F)cc2C(=O)NCc2nc3ccccc3[nH]2)c1 | 
1.8 | CNCCNCc1cccc(-n2nc(C(F)(F)F)cc2C(=O)NCCc2c[nH]c3ccccc23)c1 | 
1.61 | CCc1ccccc1CNC(=O)c1cc(C(F)(F)F)nn1-c1cccc(CNCCNC)c1 | 
0.9 | CCOc1ccccc1CNC(=O)c1cc(C(F)(F)F)nn1-c1cccc(CNCCNC)c1 | clearance [2]: 20 mL/min/kg; Vd [3]: 0.1 L/kg; half-life [4]: 0.5 h; bioavailability [5]: 2%
3.6 | CNCCNCc1cccc(-n2nc(C(F)(F)F)cc2C(=O)NCC2CCCCC2)c1 | 
4.7 | CNCCNCc1cccc(-n2nc(C(F)(F)F)cc2C(=O)NCc2nc3ccccc3n2C)c1 | 
